From ChEMBL document CHEMBL2417436, “Synthesis and biological effects of novel 2-amino-3-(4-chlorobenzoyl)-4-substituted thiophenes as allosteric enhancers of the A1 adenosine receptor” (Eur J Med Chem, 2013)

Key:
[1] = target: T1, Adenosine receptor A1 (Homo sapiens) (UniProt P30542); assay: Allosteric enhancement of human adenosine A1 receptor expressed in CHO cells assessed as increase of [3H]CCPA Bmax at 10 uM after 90 mins; type: cell-based
T1 sequence (whole entry): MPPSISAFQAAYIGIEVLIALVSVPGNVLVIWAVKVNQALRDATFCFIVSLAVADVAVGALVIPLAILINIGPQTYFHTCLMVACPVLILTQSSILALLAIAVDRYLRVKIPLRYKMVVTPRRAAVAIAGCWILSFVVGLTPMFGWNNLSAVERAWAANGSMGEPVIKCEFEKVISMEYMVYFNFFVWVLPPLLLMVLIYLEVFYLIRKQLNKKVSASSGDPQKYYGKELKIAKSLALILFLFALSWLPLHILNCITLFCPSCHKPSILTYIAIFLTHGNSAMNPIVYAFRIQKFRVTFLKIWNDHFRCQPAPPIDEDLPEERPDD
In short: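 Saturation of [3H]CCPA (0.05–20 nM) on hA1CHO membranes in 50 mM Tris-HCl, pH 7.4, with or without compound at final 10 μM. Triplicate, 25 °C, 90 min. Nonspecific binding defined with 1 μM R-PIA. Filter-bound radioactivity counted. KD and Bmax fitted by weighted nonlinear least squares; Bmax shift versus control. Mean ± SEM, n=3.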

[2] = target: Adenosine receptor A2a (Homo sapiens) (UniProt P29274); assay: Displacement of [3H]ZM 241385 from human adenosine A2A receptor expressed in CHO cells at 10 uM after 60 mins by scintillation counting; type: cell-based
In short: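 hA2ACHO membranes in 50 mM Tris HCl, 10 mM MgCl2, pH 7.4, 4 °C for 60 min. [3H]ZM 241385 given as 1 nM in methods and 2 nM in table footnote. Compound at 10 μM from 100-fold DMSO stock, 1% DMSO final. Nonspecific binding with 1 μM ZM 241385. Filtration and scintillation counting. Percent inhibition of control specific binding, ±SEM, n=3.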

[3] = target: T2, Adenosine receptor A3 (Homo sapiens) (UniProt P0DMS8); assay: Displacement of [3H]MRE-3008-F20 from human adenosine A3 receptor expressed in CHO cells at 10 uM after 120 mins by scintillation counting
T2 sequence (whole entry): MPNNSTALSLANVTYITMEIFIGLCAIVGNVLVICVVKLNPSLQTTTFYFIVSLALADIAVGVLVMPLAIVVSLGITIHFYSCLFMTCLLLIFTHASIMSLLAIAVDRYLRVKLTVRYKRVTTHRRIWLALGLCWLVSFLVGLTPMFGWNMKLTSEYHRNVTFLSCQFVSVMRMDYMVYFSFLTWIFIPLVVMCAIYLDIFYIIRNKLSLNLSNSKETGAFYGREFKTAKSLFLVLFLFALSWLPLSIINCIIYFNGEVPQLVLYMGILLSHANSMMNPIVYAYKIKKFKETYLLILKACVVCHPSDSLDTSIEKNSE

[4] = target: T1, Adenosine receptor A1 (Homo sapiens); assay: Allosteric enhancement of human adenosine A1 receptor expressed in CHO cells assessed as inhibition of forskolin-induced cAMP production at 10 uM after 10 mins; type: functional, cell-based
In short: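 Whole hA1CHO cells (10⁶/mL) preincubated 10 min at 37 °C in phosphate buffer with adenosine deaminase (1.0 IU/mL) and Ro 20-1724 (0.5 mM). Compound alone at 10 μM for a further 10 min; forskolin 1 μM for 5 min. TCA stop, ether extraction, cAMP by [3H]-cAMP protein-binding competition assay. Expressed as pmol/10⁶ cells; mean ± SEM, three experiments.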

[5] = target: T1, Adenosine receptor A1 (Homo sapiens); assay: Allosteric enhancement of human adenosine A1 receptor expressed in CHO cells assessed as increase of CCPA Ki at 10 uM after 90 mins by [3H]DPCPX radioligand binding assay; type: cell-based
In short: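 hA1CHO membranes (50 mM Tris-HCl, pH 7.4, adenosine deaminase-treated). [3H]DPCPX 1 nM competed by CCPA (0.01 nM–1 μM) with or without test compound at 10 μM. Triplicate, 90 min at 25 °C. Nonspecific binding taken with 1 μM DPCPX. Filtration, then scintillation counting. Ki by Cheng–Prusoff. Shift = Ki(CCPA)/Ki(CCPA+enhancer). Mean ± SEM, n=3.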

[6] = target: T1, Adenosine receptor A1 (Homo sapiens); assay: Allosteric enhancement of human adenosine A1 receptor expressed in CHO cells assessed as inhibition of CCPA-induced cAMP production at 100 nM after 10 mins; type: functional, cell-based
In short: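 Intact hA1CHO cells (10⁶/mL) in phosphate buffer with adenosine deaminase 1.0 IU/mL and Ro 20-1724 0.5 mM, preincubated 10 min at 37 °C. Compound 100 nM plus CCPA 1 pM added for 10 min, then forskolin 1 μM for 5 min. Stopped with cold 6% TCA, ether-extracted. cAMP measured by [3H]-cAMP competition with adrenal binding protein (4 °C, 150 min). pmol/10⁶ cells, mean ± SEM of three.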

[7] = target: T1, Adenosine receptor A1 (Homo sapiens); assay: Displacement of [3H]DPCPX from human adenosine A1 receptor expressed in CHO cells at 10 uM after 120 mins by scintillation counting

Chain of Adenosine receptor A2a (Homo sapiens) (P29274 whole entry): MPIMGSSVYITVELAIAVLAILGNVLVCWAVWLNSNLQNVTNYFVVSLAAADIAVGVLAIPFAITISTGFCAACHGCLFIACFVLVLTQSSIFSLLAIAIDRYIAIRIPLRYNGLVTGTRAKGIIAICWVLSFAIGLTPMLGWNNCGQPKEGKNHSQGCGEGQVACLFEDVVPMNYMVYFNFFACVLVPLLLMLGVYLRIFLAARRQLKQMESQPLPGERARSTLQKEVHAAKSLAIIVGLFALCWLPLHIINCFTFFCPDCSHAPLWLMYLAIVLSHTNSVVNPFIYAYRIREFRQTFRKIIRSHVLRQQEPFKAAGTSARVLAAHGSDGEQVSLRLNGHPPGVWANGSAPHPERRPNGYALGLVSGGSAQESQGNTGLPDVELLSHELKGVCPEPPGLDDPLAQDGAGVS

SMILES	fold change (FC) [1]	inhibition [2] [%]	inhibition [3] [%]	inhibition [4] [%]	fold change (FC) [5]	inhibition [6] [%]	inhibition [7] [%]
Nc1sc(-c2ccccc2)c(CN2CCCCC2)c1C(=O)c1ccc(Cl)cc1	2.9	1	7	24	2.7	22	1
Nc1scc(CN2CCc3[nH]c4ccccc4c3C2)c1C(=O)c1ccc(Cl)cc1	1	1	1	3	1	11	0
Nc1scc(COc2ccccc2)c1C(=O)c1ccc(Cl)cc1	1.3	0	2	9	1.2	11	1
CC(C)c1ccc(OCc2csc(N)c2C(=O)c2ccc(Cl)cc2)cc1	1.8	1	9	15	1.5	18	3
CN(Cc1c(-c2ccccc2)sc(N)c1C(=O)c1ccc(Cl)cc1)C(C)(C)C	1.3	1	10	10	1.3	13	5
CN(Cc1csc(N)c1C(=O)c1ccc(Cl)cc1)c1ccccc1	2.4	1	9	18	2.2	16	1
CC(C)N(Cc1csc(N)c1C(=O)c1ccc(Cl)cc1)C(C)C	1	0	3	4	1	14	1
CCCN(CCC)Cc1csc(N)c1C(=O)c1ccc(Cl)cc1	1.2	0	5	9	1.1	10	4
Nc1scc(CN2CCC3(CC2)Oc2ccccc2O3)c1C(=O)c1ccc(Cl)cc1	5.1	1	5	45	4.7	43	1
C=CCN(CC=C)Cc1c(-c2ccccc2)sc(N)c1C(=O)c1ccc(Cl)cc1	4.2	1	5	36	3.9	34	3
CN(Cc1csc(N)c1C(=O)c1ccc(Cl)cc1)c1ccc(C(F)(F)F)cc1	3.2	0	4	29	2.8	31	3
C=CCN(CC=C)Cc1c(Br)sc(N)c1C(=O)c1ccc(Cl)cc1	1.2	1	8	8	1.2	13	6

Second part, the compound after the results:

fold change (FC) [1]	inhibition [2] [%]	inhibition [3] [%]	inhibition [4] [%]	fold change (FC) [5]	inhibition [6] [%]	inhibition [7] [%]	SMILES
4.6	3	1	41	4.1	43	0	Nc1scc(CN2CCc3ccccc3C2)c1C(=O)c1ccc(Cl)cc1
1.2	1	1	8	1.1	13	2	Nc1scc(CN2CCc3[nH]c4ccc(Cl)cc4c3C2)c1C(=O)c1ccc(Cl)cc1
8.2	2	5	69	7.2	65	0	Nc1scc(CN2CCn3c(cc4cc(F)ccc43)C2)c1C(=O)c1ccc(Cl)cc1
7.4	0	4	64	6.9	60	4	Nc1scc(CN2CCn3c(cc4cc(Cl)ccc43)C2)c1C(=O)c1ccc(Cl)cc1
1	0	7	3	1	13	6	Cc1ccc2c(c1)CC1CN(Cc3csc(N)c3C(=O)c3ccc(Cl)cc3)CCN21 (stereo unspecified)
7.5	0	3	66	6.6	62	3	Nc1scc(CN2CCn3c(cc4ccccc43)C2)c1C(=O)c1ccc(Cl)cc1
